≈ marks a conversion by molar mass, not a printed value. Calls of active or inactive are those of the source. The calls are words filed in the database; no cut-off is given here.
Legend:
[1] = tested on: Trypanosoma brucei brucei; assay: Antitrypanosomal activity against Trypanosoma brucei brucei clone 427-221a assessed as growth inhibition after 40 hrs by ATP-bioluminescence assay; assay type: functional, organism-based
Method in brief: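 Bloodstream-form parasites (1×10^4/well) were grown in HMI-9 with 10% FBS, 10% Serum Plus and penicillin/streptomycin at 37 °C, 5% CO2. Samples were tested at 12.5 and 1.25 µg/mL, or serially diluted 25–0.001 µg/mL for IC50, at 0.5% final DMSO. Incubation was 40 h. ATP was read by CellTiter-Glo. Log10 signals were converted to % inhibition against 0.5% DMSO and 50 µM thimerosal controls, and curves were fitted.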

[2] = Antiproliferative activity against human H522-T1 cells assessed as cell viability after 96 hrs by CellTiter-Glo luminescence assay; assay type: functional, cell-based; conditions: H522-T1, 96 h
Method in brief: (§1)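 Cells grown in 96-well plates with no compound or continuous exposure to 1.5–50 000 nM for 96 h. Growth was read by CellTiter-Glo luminescence. IC50 is the concentration giving 50% growth inhibition versus untreated cells. Two separate replicate experiments were run.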

MDA-MB-435 = assay: Antiproliferative activity against human MDA-MB-435 cells assessed as cell viability after 96 hrs by CellTiter-Glo luminescence assay; assay type: functional, cell-based; conditions: MDA-MB-435, 96 h; method in brief: as §1
U-937 = assay: Antiproliferative activity against human U937 cells assessed as cell viability after 96 hrs by CellTiter-Glo luminescence assay; assay type: functional, cell-based; conditions: U-937, 96 h; method in brief: as §1
HeLa [3] = assay: Induction of microfilament disruption in human HeLa cells at 20 ug/ml after 24 hrs by Hoechst staining-based fluorescence microscopic analysis; assay type: functional, cell-based
Method in brief: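 HeLa cells (1500/well, 384-well) were seeded and incubated overnight at 37 °C, 5% CO2, then samples were pin-transferred. After 24 h cells were fixed in 4% formaldehyde for 20 min, permeabilised with 0.5% Triton X-100 for 10 min and blocked with 2% BSA. Actin was stained with rhodamine-phalloidin and DNA with Hoechst 33342. Images were taken by automated fluorescence microscopy at 10×.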

HT-29 = assay: Antiproliferative activity against human HT-29 cells assessed as cell viability after 96 hrs by CellTiter-Glo luminescence assay; assay type: functional, cell-based; conditions: HT-29, 96 h; method in brief: as §1
HeLa [4] = assay: Stabilization of microtubule in human HeLa cells at 20 ug/ml after 24 hrs by Hoechst staining-based fluorescence microscopic analysis; assay type: functional, cell-based
RAW264.7 [5] = assay: Cytotoxicity against mouse RAW264.7 cells assessed as cell viability […] by MTT assay; assay type: functional; conditions: in the assay text read “20 hrs” for “24 hrs”
Method in brief: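 MTT test on extracts at 10 µg/mL and library fractions at 20 µg/mL, dissolved in DMSO. RAW264.7 cells were exposed for 20 h. MTT was then added for 2 h, the medium removed, formazan dissolved in DMSO, and absorbance read at 570 nm.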

RAW264.7 [6] = assay: Cytotoxicity against mouse RAW264.7 cells assessed as cell viability at 10 uM after 20 hrs by MTT assay
PC-3 = assay: Cytotoxicity against human PC3 cells assessed as cell viability at 10 uM after 24 hrs by MTT assay; assay type: functional, cell-based

SMILES | IC50 [1] [µg/mL] | IC50 (MDA-MB-435) [µg/mL] | IC50 (U-937) [µg/mL] | IC50 (HT-29) [µg/mL] | IC50 [2] [µg/mL] | Activity (HeLa [3]) | Activity (HeLa [4]) | Activity (RAW264.7 [5]) [µM] | Activity (RAW264.7 [6]) | Activity (PC-3)
C[C@]12CCC[C@](C)(C(=O)O)[C@@H]1CC[C@@]1(C)c3cocc3CC[C@H]21 |  |  |  |  |  |  |  | >90 |  | 
COc1cccc2c1C(=O)c1c(O)c3c(c(O)c1C2=O)C[C@@](O)(C(=O)CO)C[C@@H]3O[C@H]1C[C@H](N)[C@H](O)[C@H](C)O1 |  |  |  |  |  |  |  |  | Active | Active
C[C@H]1CCC[C@]2(C)C(=O)[C@H](C(O)C(=O)O)CC[C@]12C (some centres undefined) [AIGNOPSANOIC ACID B] | > 10 | > 2.5 | > 2.5 | > 2.5 | > 2.5 | inactive | inactive |  |  | 
C/C(=C/C(=O)O)CC/C=C/C=C\[C@@H](C)CC[C@@H](O)CCCC(=O)c1csc(=O)[nH]1 [APO LATRUNCULIN T] | 4.8 (≈ 11.4 µM) | > 2.5 | > 2.5 | > 2.5 | > 2.5 | inactive | inactive |  |  | 
C=C1C[C@H](C)C[C@@H]2CC=C[C@@H](C/C=C\C(=O)O[C@H]3C[C@@H](O[C@H]3/C=C/[C@@H]3CC(C)=CCO3)[C@@H](O)[C@@H](O)C1)O2 [FIJIANOLIDE A] | 1.4 (≈ 2.72 µM) | 0.02 (≈ 0.0389 µM) | 0.03 (≈ 0.0583 µM) | 0.04 (≈ 0.0777 µM) | 0.02 (≈ 0.0389 µM) | Active | inactive |  |  | 
C=C1C[C@H](C)C[C@@H]2CC=C[C@@H](C/C=C\C(=O)O[C@H]([C@@H](O)/C=C/[C@@H]3CC(C)=CCO3)C[C@@H]3O[C@H]3[C@@H](O)C1)O2 [FIJIANOLIDE B] | 0.08 (≈ 0.155 µM) | 0.002 (≈ 0.00389 µM) | 0.003 (≈ 0.00583 µM) | 0.003 (≈ 0.00583 µM) | 0.002 (≈ 0.00389 µM) | Active | inactive |  |  | 
C/C1=C/C(=O)O[C@@H]2C[C@@H](CC[C@H](C)/C=C\C=C\CC1)O[C@@](O)([C@@H]1CSC(=O)N1)C2 [LATRUNCULIN A] | 1.2 (≈ 2.85 µM) | 0.04 (≈ 0.0949 µM) | 0.07 (≈ 0.166 µM) | 0.08 (≈ 0.19 µM) | 0.06 (≈ 0.142 µM) | inactive | Active |  |  | 
C=CC/C=C\Cc1csc(C(C)(C)[C@H](O)C/C=C\C(=C)CCNC(=O)OC)n1 [MYCOTHIAZOLE] | 6.7 (≈ 16.6 µM) | 1 (≈ 2.47 µM) | 0.01 (≈ 0.0247 µM) | 0.7 (≈ 1.73 µM) | 1 (≈ 2.47 µM) | inactive | inactive |  |  | 
CCCCCCC(C)CCCCCCCCCOC[C@H](O)COC1[C@@H](O)[C@H](O)[C@@H](O)[C@@H]1O (some centres undefined) [SACROTRIDE A] | > 10 | > 2.5 | > 2.5 | > 2.5 | > 2.5 | inactive | inactive |  |  | 

Continued, in another order:

IC50 [1] [µg/mL] | IC50 (MDA-MB-435) [µg/mL] | IC50 (U-937) [µg/mL] | IC50 (HT-29) [µg/mL] | SMILES | IC50 [2] [µg/mL] | Activity (HeLa [3]) | Activity (HeLa [4]) | Activity (RAW264.7 [5]) [µM] | Activity (RAW264.7 [6]) | Activity (PC-3)
> 10 | > 2.5 | > 2.5 | > 2.5 | C=C1C[C@H](C)C[C@@H]2CC=C[C@@H](C/C=C\C(=O)O[C@H]3C[C@@H](O[C@@]3(/C=C/[C@@H]3CC(C)=CCO3)OC)[C@@H](O)[C@@H](O)C1)O2 | > 2.5 | Active |  |  |  | 
3.6 (≈ 8.23 µM) | > 2.5 | > 2.5 | > 2.5 | C/C1=C/C(=O)O[C@@H]2C[C@@H](CC[C@H](C)/C=C\C(=O)CCC1)O[C@@](O)([C@@H]1CSC(=O)N1)C2 | > 2.5 | inactive | inactive |  |  | 
> 10 | > 2.5 | > 2.5 | > 2.5 | COC(CC1=CC[C@]2(C)[C@@H](C)CCC[C@]2(C)C1=O)OC [AIGNOPSANE KETAL] | > 2.5 | inactive | inactive |  |  | 
6.5 (≈ 26 µM) | > 2.5 | > 2.5 | > 2.5 | C[C@H]1CCC[C@]2(C)C(=O)/C(=C\C(=O)O)CC[C@]12C [AIGNOPSANOIC ACID A] | > 2.5 | inactive | inactive |  |  | 
1.4 (≈ 2.65 µM) | > 2.5 | > 2.5 | > 2.5 | C=C1C[C@H](C)C[C@@H]2CC=C[C@@H](C/C=C\C(=O)O[C@H]3C[C@@H](O[C@H]3/C=C/[C@@H]3CC(C)=CC(=O)O3)[C@@H](O)[C@@H](O)C1)O2 [FIIJIANOLIDE D] | > 2.5 | Active | inactive |  |  | 
0.09 (≈ 0.198 µM) | > 2.5 | 0.31 (≈ 0.68 µM) | 0.65 (≈ 1.43 µM) | C/C1=C/C(=O)O[C@@H]2C[C@@H](CC[C@H](C)/C=C\[C@H](O)[C@@H](O)CC1)O[C@@](O)([C@@H]1CSC(=O)N1)C2 [LATRUNCULOL A] | 0.76 (≈ 1.67 µM) | inactive | Active |  |  | 
2 (≈ 4.26 µM) | > 2.5 | > 2.5 | > 2.5 | CO[C@H]1/C=C\[C@@H](C)CC[C@@H]2C[C@H](C[C@](O)([C@@H]3CSC(=O)N3)O2)OC(=O)/C=C(/C)CC[C@@H]1O [LATRUNCULOL B] | > 2.5 | inactive | Active |  |  | 
1 (≈ 2.29 µM) | > 2.5 | 1.18 (≈ 2.7 µM) | 0.8 (≈ 1.83 µM) | C/C1=C/C(=O)O[C@@H]2C[C@@H](CC[C@H](C)/C=C\CC(=O)CC1)O[C@@](O)([C@@H]1CSC(=O)N1)C2 [LATRUNCULONE B] | 0.8 (≈ 1.83 µM) | inactive | Active |  |  | 
> 10 | > 2.5 | > 2.5 | > 2.5 | COC(=O)/C=C1/CC[C@]2(C)[C@@H](C)CCC[C@]2(C)C1=O [METHYL AIGNOPSANOATE] | > 2.5 | inactive | inactive |  |  | 

— ChEMBL document CHEMBL1932932, “Natural product libraries to accelerate the high-throughput discovery of therapeutic leads” (J Nat Prod, 2011)
